In publication PMC11673187 (JACS Au, 2024):
Each block holds one substance with its values, some of them ahead of it.

Key:
[1] = test system: Nbs bearing click handles (Nb6EPEG4DBCO and NbALFAbiotinN3); test: Assessment of click chemistry; details: Gly vs Ahx linker; azide vs alkyne pairing; S4A-C
In short: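 Click cross-linking run at room temperature in TBS with 10 µM of each nanobody bearing a click handle (DBCO or azide), with or without equimolar dimeric template peptide. Quenched with 500 µM GGG-Lys(azide) peptide, then denatured in Laemmli buffer with 100 mM DTT at 95 °C. Products resolved on 15% polyacrylamide gels and stained. High-MW cross-linked band quantified by densitometry, normalized to a control quenched at T = 0.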

[2] = target: T1, PTHR1 (Homo sapiens, UniProt Q03431); test: PTHR1-mediated signaling via Gαs/cAMP; format: cell-based; details: DPahx 300 nM with various concentrations of Nb-PTH conjugates; Figure 3D, S8
T1 sequence (Q03431 27-593): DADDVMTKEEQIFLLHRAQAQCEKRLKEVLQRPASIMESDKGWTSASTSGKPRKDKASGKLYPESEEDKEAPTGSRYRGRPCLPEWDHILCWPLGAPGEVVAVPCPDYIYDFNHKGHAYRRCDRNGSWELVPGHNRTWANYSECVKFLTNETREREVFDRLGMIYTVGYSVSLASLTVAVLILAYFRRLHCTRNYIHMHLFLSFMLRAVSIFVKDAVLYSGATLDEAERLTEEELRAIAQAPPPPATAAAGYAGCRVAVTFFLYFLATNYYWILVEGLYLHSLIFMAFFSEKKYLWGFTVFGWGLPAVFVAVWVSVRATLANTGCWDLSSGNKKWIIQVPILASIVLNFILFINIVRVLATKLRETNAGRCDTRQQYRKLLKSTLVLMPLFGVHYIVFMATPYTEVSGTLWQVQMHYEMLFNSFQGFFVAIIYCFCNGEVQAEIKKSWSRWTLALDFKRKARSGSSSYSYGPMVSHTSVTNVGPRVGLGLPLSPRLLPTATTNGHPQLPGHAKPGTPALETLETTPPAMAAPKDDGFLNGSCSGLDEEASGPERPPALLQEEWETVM
In short: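 HEK293 cells stably expressing PTHR1 and a cAMP luminescence reporter, grown in DMEM with 10% FBS and Pen-Strep, mycoplasma-free. Varying concentrations of the complementary azide and DBCO nanobody–PTH fragment conjugates added with or without 300 nM dimeric peptide. Luminescence normalized to the maximum for the conjugate pair alone; technical replicates in a representative experiment.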

[3] = target: T1, PTHR1; details: fragments of PTH1–34; cited from earlier work
[4] = metal-free, absence of proximity enforcing conditions; cited from earlier work

Substance: CQADQEAKELARQISGSRLEEELRRRLTE [DPgly]
cross-linking kinetics [1]: no major differences observed

DP-potentiated activation of PTHR1 [2]: DP-potentiated activation of PTHR1
Substance: CQADQEAKELARQISZSRLEEELRRRLTE [DPahx]
cross-linking kinetics [1]: no major differences observed

Substance: PTH12–34: fragment of PTHR1 agonist peptide PTH1–34 (GKHLNSMERVEWLRKKLQDVHNF; Parathyroid hormone; UniProt P01270 43-65, looked up, fragment)
activity of PTHR1 agonist fragments [3]: weakly active or inactive

Substance: dibenzylcyclooctyne [DBCO]
DBCO-azide cycloaddition rate [4]: ~1 M^–1S^1–
